Molecules are shown by their SMILES. pIC50: −log10 of the molar value.

As usually defined, the pIC50 is the negative decadic logarithm of the IC50, by convention in mol/L.

In the assay the test system is E. coli BW25113 ΔtolC growth inhibition, OD615. Nature of the assay: E. coli ΔtolC antibacterial growth inhibition – strain BW25113 ΔtolC::kan, dose response (AID 617). In a few lines:
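Test system: E. coli BW25113 ΔtolC::kan bacteria / Buffer or medium: kanamycin-containing LB broth, 50 µg/mL / Compound: serial dilution series of compound / Incubation: bacterial growth with compound for 20 h, 37 °C / Measured by: OD615 / Read-out basis: growth-inhibition IC50 from four-parameter logistic curve, bounds set to 0% and 100%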
As to `COc1cc(/C=C(/C#N)c2ccc(F)cc2)ccc1OCc1ccc(C(=O)O)o1`, the pIC50 is 5.31.
As for `CN(C1CCCCC1)S(=O)(=O)c1ccc(NC(=O)c2ccc(Br)o2)cc1`, the figure is 4.97.
Regarding `COc1ccc(C(=O)Nc2nc(-c3cccs3)cs2)cc1`, the pIC50 was 5.09.
As for `CC(C)(C)c1ccc(-c2nnc(SCCC#N)n2C2CCCC2)cc1`, the pIC50 is 4.80.
The result for `COc1cccc(Cn2c(Oc3cccc(C)c3)nc3c2c(=O)n(C)c(=O)n3C)c1` reads 4.84.
Regarding `CCOc1cc(S(=O)(=O)n2cc(-c3ccc(F)cc3)c(N)n2)cc(OCC)c1OCC`, the negative-log IC50 (pIC50) was 4.68.
As for `CC1=C(C(=O)OC2CCCC2)C(c2ccc(C)o2)C2=C(CC(c3cccs3)CC2=O)N1` (configuration not stated), the figure is 4.95.
As for `CCCn1c(CNc2ccc(Br)cc2)nc2ccccc21`, the pIC50 was 5.21.
On to `CNc1nc(Nc2ccc(C(C)=O)cc2)nc(OC(C(F)(F)F)C(F)(F)F)n1`, for which the negative-log IC50 (pIC50) was 4.70.
As for `CC(=O)c1c(C)n([O-])c2ccccc2[n+]1=O`, the figure is 5.41; as for `CC(=O)c1sc(NC(=O)C2(F)C(F)(F)C(F)(F)C(F)(F)C(F)(F)C2(F)F)nc1C`, 6.04.
The result for `COC(=O)c1ccc(O)c(Sc2cc(C(=O)OC)ccc2O)c1` reads 5.72; that for `O=C(CCCOc1ccc(Cl)cc1Cl)N1CCN(c2ccccn2)CC1`, 5.22.
As for `COc1cc(NS(=O)(=O)c2ccc(NC(=O)COc3ccccc3Cl)cc2)nc(OC)n1`, the figure is 4.61; as for `N#CCSc1nc2c(c(C3CC=CCC3)c1C#N)CCC2` (configuration not stated), 4.89; as for `CCSc1oc(-c2ccccc2)nc1S(=O)(=O)c1ccccc1`, 4.96.
`O=C(Nc1cccc2cccnc12)c1ccc(Br)o1`: the pIC50 was 4.97.
Take `Cc1ccccc1Cn1nc(C)c(NC(=O)c2noc3c2CCc2ccccc2-3)c1C`: the pIC50 is 4.92.
The result for `O=C(Nc1nc(SCc2ccc(F)cc2)ns1)c1ccco1` reads 5.38.
`Cc1ccc(C)c(N2CCN(C(=O)c3cc4sccc4n3C)CC2)c1`: the pIC50 was 4.82.
As to `O=C(NCc1ccco1)c1cc2sccc2n1Cc1ccccc1`, the pIC50 was 4.84.
For the compound `CCC(Sc1nnc(-c2ccc(C)c(Cl)c2)n1CC)C(=O)Nc1nccs1` (configuration not stated), the pIC50 is 4.83.
For `O=C1c2ccccc2C(=O)N1CCC(c1ccc(F)cc1)c1ccco1` (configuration not stated), the pIC50 is 4.87.
The result for `CCOc1cc(S(=O)(=O)N2CCN(Cc3ccccc3)CC2)ccc1Br` reads 4.72; that for `CCc1ccc2[nH]c(=O)c(C(c3nnnn3CCOC)N3CCN(c4ccc(F)cc4)CC3)cc2c1` (configuration not stated), 4.45.
As to `Cc1csc(NC(=O)c2cccc(Cn3nc(C)c(Br)c3C)c2)n1`, the pIC50 is 4.99.
The result for `CC1CCC2C(C1)c1sc(=O)[nH]c1SC2(C)C` (configuration not stated) reads 5.11; that for `O=C(CN(C(=O)CNC(=O)c1ccco1)c1ccc(Cl)c(Cl)c1)NC1CCCCC1`, 4.55.
As for `CCCN(CCC)S(=O)(=O)c1ccc(C(=O)Nc2nnc(-c3cccc(OC)c3)o2)cc1`, the figure is 6.59; as for `CCOc1cccc(NC(=O)C2CC(=O)N(C)C(=Nc3cccc(F)c3)S2)c1` (configuration not stated), 4.82; as for `CNc1ccc(C(O)(C(F)(F)F)C(F)(F)F)cc1C(O)(C(F)(F)F)C(F)(F)F`, 5.16.
With `CCn1c(=O)c(C(=O)Nn2c(C)nc3ccccc3c2=O)c(O)c2ccccc21`, the pIC50 is 5.49.
`CCOC(=O)N1CCN(c2nc(-c3ccc(F)cc3)cs2)CC1`: the pIC50 was 4.49.
For the compound `O=C(Nc1cccc(C(F)(F)F)c1)N1CCC(c2nc(-c3ccc(F)cc3)no2)CC1`, the pIC50 is 5.43.
The result for `COc1nnc(-c2ccc(N3CCCCC3)c(N)c2)c2ccccc12` reads 4.93; that for `Cc1ccc(Cn2c(SCC(C)C)nc3c2c(=O)n(C)c(=O)n3C)cc1`, 4.05; that for `CC1CC(C)CN(c2ncnc3c2cnn3Cc2ccc(Cl)cc2)C1` (configuration not stated), 5.22.
The result for `CCCCc1ccc(Nc2nc(CCC)cc(=O)[nH]2)cc1` reads 4.83; that for `Cc1ccccc1CSc1nc2n(n1)C(c1cccs1)C1=C(CCCC1=O)N2` (configuration not stated), 5.07.
With `CC1CCc2nc(NC(=O)c3cc(C(C)(C)C)nn3C)sc2C1` (configuration not stated), the pIC50 is 4.91.
As for `CCn1c(=N)n(CC(=O)C23CC4CC(CC(C4)C2)C3)c2ccccc21`, the figure is 4.89; as for `CSc1ccc(S(=O)(=O)Nc2ccc(N3CCOCC3)c(Cl)c2)cc1`, 5.18; as for `Cc1cccc(Nc2nc(-c3ccccn3)cs2)n1`, 6.17.
For the compound `Cc1nn(Cc2ccc(Cl)cc2)c(C)c1NC(=O)c1noc2c1CCCCC2`, the negative logarithm of the IC50 (pIC50) is 4.87.
For the compound `COc1ccc(CN(C(=O)CN2C(=O)C(C)Oc3ccccc32)C2CCCC2)c(OC)c1` (configuration not stated), the pIC50 is 4.55.
The result for `Cc1cc(C)nc(-n2nc(C)cc2Nc2ccccc2)n1` reads 5.58; that for `O=C1c2ccccc2C(Nc2cccc(C(F)(F)F)c2)N1Cc1ccco1` (configuration not stated), 5.14; that for `CCN(C(=O)c1ccc(C(C)(C)C)cc1)c1nnc(Cn2nnc3ccccc32)s1`, 4.32.
With `CSc1nc2ccc(NS(=O)(=O)c3ccc4c(c3)OCCO4)cc2s1`, the pIC50 is 5.54.
On to `CCOC(=O)c1sc(NC(=O)CSc2n[nH]c(-c3ccccc3)n2)c(C#N)c1C`, for which the negative logarithm of the IC50 (pIC50) is 5.77.
As for `Cc1ccc(C2(c3ccc(C)cc3)NC(=O)N(Cc3c(C)noc3C)C2=O)cc1`, the figure is 5.19; as for `Cc1cccc(NC(=O)c2cc(NC(=O)C3CCCCC3C(=O)O)ccc2N2CCCCC2)c1` (configuration not stated), 5.21; as for `Cc1ccc(Cl)cc1N1CCN(C(=O)CCS(=O)(=O)c2cccc3nonc23)CC1`, 4.36.
The result for `CC(=O)OCC1=C(C(=O)O)N2C(=O)[C@@H](NC(=O)Cc3cccs3)[C@H]2SC1` reads 6.00; that for `C=C(C)COc1ccc(-c2n[nH]c(C)c2-c2ccccc2)c(O)c1`, 5.07; that for `C=CCn1c(NC(C)c2cc(Cl)ccc2O)nc2ccccc21` (configuration not stated), 5.17.
The result for `CCOC(=O)c1sc(NC(=O)c2c(C)nn(Cc3ccccc3)c2C)cc1C` reads 5.03.
As to `Cc1cccc(Nc2nc(NCc3ccco3)nc(N3CCOCC3)n2)c1`, the pIC50 is 5.00.
`CCOc1ccc(S(=O)(=O)Nc2cccc(Cl)c2)cc1`: the negative-log IC50 (pIC50) is 5.30.
Turning to `Cn1c(CSc2nnc(SCc3ccccc3)s2)nc2ccccc21`, the pIC50 was 4.65.
As for `O=S(=O)(Nc1cc(Cl)ccc1N1CCCCC1)c1cccs1`, the figure is 4.90; as for `CC1CC(N(C(=O)c2ccco2)c2ccccc2)c2ccccc2N1` (configuration not stated), 4.87; as for `O=C(Nc1nnc(-c2ccc(Cl)cc2)o1)c1ccccc1Br`, 6.40.
The result for `COc1cccc(N2CC(C(=O)Nc3ccc(C(=O)OC(C)C)cc3)CC2=O)c1` (configuration not stated) reads 4.83.
`CN(Cc1ccccc1)Cc1nc2c(c(=O)n(C)c(=O)n2C)n1CCCc1ccccc1`: the pIC50 is 4.83.
The result for `Cc1ccc2c(c1)[nH]c1c(N3CCN(Cc4ccccc4)CC3)ncnc12` reads 4.41; that for `CC(C)c1ccc(Nc2nc(NCc3ccco3)nc(N3CCOCC3)n2)cc1`, 4.76.
As for `CC(C)Cc1cc(C(=O)Nc2cc(Br)ccc2O)no1`, the figure is 5.24; as for `COc1ccccc1C1CC(c2ccc(Cl)cc2)Nc2ncnn21` (configuration not stated), 4.82; as for `O=C(Oc1ccc2ccccc2c1Cl)N1CCCC1`, 4.64.
As for `COc1cc(-c2nc(Cc3ccccc3Cl)no2)cc(OC)c1OC`, the figure is 4.94.
Regarding `CCc1nc(N2CCCCC2)c2oc3ccccc3c2n1`, the pIC50 is 4.79.
In the case of `COc1ccc2[nH]c3c(=O)n(CCCCC(=O)N4CCCC4)c(=S)[nH]c3c2c1`, the pIC50 was 6.12.
For the compound `O=C(c1ccc2c(=O)n(C3CCCC3)c(=S)[nH]c2c1)N1CCN(C2CCCCC2)CC1`, the pIC50 is 4.82.
As for `CCc1c(O)nc(SCC(=O)Nc2ccc(C)cc2)n(C2CCCCC2)c1=O`, the figure is 5.13; as for `COc1ccc(CCN2C(=O)c3[nH]nc(-c4ccccc4O)c3C2c2ccc(C)cc2)cc1OC` (configuration not stated), 4.86; as for `COc1ccc(-c2[nH]ncc2Oc2ccccc2OC)c(O)c1`, 4.98.
As for `CCc1cc(C(=O)Cc2ccc(F)cc2)c(O)cc1O`, the negative logarithm of the IC50 (pIC50) was 5.11.
In the case of `CCCN(CCC)c1nc(NC2CCN(C(=O)OCC)CC2)nc(OC)n1`, the pIC50 was 4.91.
For the compound `Oc1ccc(-c2[nH]ncc2-c2ccc(Cl)cc2)c(O)c1`, the pIC50 was 4.95.
The result for `N#CCSc1n[nH]c2nc3c(c(=O)n12)C1(CCCC1)Cc1ccccc1-3` reads 5.38; that for `O=C(c1ccco1)N1CCN(c2ncnc3c2[nH]c2ccc(Br)cc23)CC1`, 4.35.
As for `O=C(CS(=O)(=O)c1ccccc1)Nc1nc(-c2ccccc2)cs1`, the figure is 5.09; as for `O=C(COc1cccc2ccccc12)N1CCN(c2ccccc2)CC1`, 4.65; as for `O=C(CN(Cc1ccc2c(c1)OCO2)C(=O)CSc1nc2ccccc2o1)NC1CCCCC1`, 5.21.
The result for `CCN(C1CCCCC1)S(=O)(=O)c1ccc(OC)c(C)c1` reads 4.77.
For `Oc1ccc2c(c1)oc1cc(O)ccc12`, the pIC50 is 4.78.
Turning to `COCc1nnc(NC(=O)c2ccc(S(=O)(=O)N3CCCCCC3)cc2)o1`, the pIC50 was 5.12.
As for `Cc1cccc(S(=O)(=O)Nc2nc3ccccc3nc2NCc2ccco2)c1`, the figure is 5.16; as for `O=C(Nc1nnc(-c2ccccc2)o1)c1ccc(Cl)cc1`, 6.77.
As for `c1ccc2c(c1)CCN(c1nc3cc4c(cc3s1)OCCO4)C2`, the figure is 4.83; as for `COc1ccc(/C(O)=C2\C(=O)C(=O)N(CC3CCCO3)C2c2cc(OC)ccc2OC)cc1` (configuration not stated), 4.93; as for `CCOc1ccc(C(=O)N2CCN(c3cccc(C)c3C)CC2)cc1`, 4.96.
The result for `c1ccc(CN2CCN(c3nc(-c4ccccc4)nc(-n4ccnc4)n3)CC2)cc1` reads 5.21.
With `Cc1cc(C)cc(Nc2cc(=O)n(C3CCCCC3)c(=O)[nH]2)c1`, the pIC50 is 5.55.
In the case of `CCOC(=O)C1CCN(c2ncnc3c2oc2ccc(Br)cc23)CC1`, the pIC50 was 4.89.
Regarding `Cc1ccc(-n2c(C)cc(C(=O)COC(=O)c3c(C)noc3C)c2C)cc1`, the negative logarithm of the IC50 (pIC50) is 5.25.

The values above are taken from PubChem BioAssay AID617 (SRMLSC, 2007).
